ChEMBL document CHEMBL3351814, “Discovery of selective hexapeptide agonists to human neuromedin U receptors types 1 and 2” (J Med Chem, 2014)
Active and inactive are the calls of the source. The calls are words filed in the database; no cut-off is given here. Where a SMILES comes first, the peptide text is derived from it. [ ]: non-standard residue; d: D form. The star is where a group is joined. Propanoyl(3-(3-pyridyl)) = O=C(CCc1cccnc1)*; 2Nal = N[C@@H](Cc1ccc2ccccc2c1)C(=O)O; Propanoyl(3-cHex) = O=C(CCC1CCCCC1)*; Hydrocinnamoyl = O=C(CCc1ccccc1)*; Dap = NC[C@H](N)C(=O)O

What was measured:
Neuromedin-U receptor 2 [1] = molecular target: T1, Neuromedin-U receptor 2 (Homo sapiens, UniProt Q9GZQ4); assay: Agonist activity at human NMUR2 expressed in CHO cells assessed as concentration required to induce 50% response by calcium mobilization assay relative to NMU; type: functional, cell-based
T1 sequence (Q9GZQ4 whole entry): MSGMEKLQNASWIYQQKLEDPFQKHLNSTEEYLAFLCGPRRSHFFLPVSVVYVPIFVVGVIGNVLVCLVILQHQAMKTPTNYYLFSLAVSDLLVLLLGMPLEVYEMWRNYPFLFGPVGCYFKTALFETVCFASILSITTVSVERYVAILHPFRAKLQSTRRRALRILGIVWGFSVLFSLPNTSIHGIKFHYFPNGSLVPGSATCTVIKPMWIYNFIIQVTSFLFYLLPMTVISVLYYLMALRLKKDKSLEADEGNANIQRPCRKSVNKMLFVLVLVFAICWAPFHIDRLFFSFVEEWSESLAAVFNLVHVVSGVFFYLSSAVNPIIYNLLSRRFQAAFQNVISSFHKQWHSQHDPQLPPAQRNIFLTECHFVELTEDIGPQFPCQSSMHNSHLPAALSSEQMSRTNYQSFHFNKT
In short: (§1)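 CHO cells stably expressing human NMUR1 (CHO/NMUR1-9) or NMUR2 (CHO/NMUR2-8), selected with G418, seeded 2.0 × 10^4 cells/well. Cells loaded 40 min with 4 μM Fluo-4-AM in HBSS/10 mM HEPES/2.5 mM probenecid pH 7.4. Peptides from 20 mM DMSO stocks applied at 10−12 to 10−6 M final, triplicate, FLIPR read-out. PC50 is the concentration giving 50% of the response to hNMU at 1000 nM.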

Neuromedin-U receptor 2 [2] = molecular target: T1, Neuromedin-U receptor 2; assay: Partial agonist activity at human NMUR2 expressed in CHO cells by calcium mobilization assay; type: functional, cell-based
In short: (§2)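 Calcium mobilization in CHO cells stably expressing human NMUR1 or NMUR2, Fluo-4-AM loaded, read on a fluorometric imaging plate reader. Peptides tested at 10−12 to 10−6 M final in triplicate. EC50 derived from the curves. Intrinsic activity is the maximal response as % of the endogenous agonist hNMU.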

Neuromedin-U receptor 2 [3] = molecular target: T1, Neuromedin-U receptor 2; assay: Agonist activity at human NMUR2 expressed in HEK293 cells at 1 to 100 nM by calcium mobilization assay relative to NMU; type: functional, cell-based
In short: (§3)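 HEK293 cells transiently transfected with human NMUR1 or NMUR2 plasmid (FuGENE6), reseeded 18 h post-transfection at 4.0 × 10^4 cells/well on poly-D-lysine. After 18 h, loaded 40 min with 4 μM Fluo-4-AM in HBSS/HEPES/probenecid buffer pH 7.4 with 1% FCS, then washed. Peptides in buffer with 0.05% BSA and 0.001% Triton X-100. Maximal FLIPR signal expressed as % of hNMU at 1000 nM.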

[4] = molecular target: T2, Neuromedin-U receptor 1 (Homo sapiens) (UniProt Q9HB89); assay: Agonist activity at human NMUR1 expressed in CHO cells assessed as concentration required to induce 50% response by calcium mobilization assay relative to NMU; type: functional, cell-based; in short: as §1
T2 sequence (whole entry): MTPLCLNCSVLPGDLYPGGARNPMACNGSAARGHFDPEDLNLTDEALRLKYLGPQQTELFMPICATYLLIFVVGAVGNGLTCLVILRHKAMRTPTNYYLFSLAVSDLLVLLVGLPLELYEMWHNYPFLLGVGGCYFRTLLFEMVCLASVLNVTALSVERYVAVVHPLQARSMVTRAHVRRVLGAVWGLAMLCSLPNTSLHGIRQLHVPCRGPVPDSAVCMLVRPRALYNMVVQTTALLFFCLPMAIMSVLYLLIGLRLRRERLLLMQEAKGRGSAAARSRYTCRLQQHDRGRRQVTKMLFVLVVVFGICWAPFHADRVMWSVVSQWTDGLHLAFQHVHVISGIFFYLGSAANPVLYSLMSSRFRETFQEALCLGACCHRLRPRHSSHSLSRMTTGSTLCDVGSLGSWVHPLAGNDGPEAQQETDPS

Neuromedin-U receptor 2 [5] = molecular target: T1, Neuromedin-U receptor 2; assay: Agonist activity at human NMUR2 expressed in CHO cells at 10^-12 to 10^-6 M by calcium mobilization assay relative to NMU; type: functional, cell-based; in short: as §1
Homo sapiens [6] = species: Homo sapiens; assay: Selectivity ratio of PC50 for human NMUR2 to PC50 for human NMUR1
In short: (§4)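 Ratio of PC50 values from the CHO stable-line calcium assays. NMUR1 selectivity is PC50(NMUR2)/PC50(NMUR1); NMUR2 selectivity is PC50(NMUR1)/PC50(NMUR2).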

Neuromedin-U receptor 1 [7] = molecular target: T3, Neuromedin-U receptor 1 (Homo sapiens, UniProt Q9HB89); assay: Partial agonist activity at human NMUR1 expressed in CHO cells by calcium mobilization assay; type: functional, cell-based; in short: as §2
T3 sequence (Q9HB89 whole entry): T2 sequence (whole entry)

Homo sapiens [8] = species: Homo sapiens; assay: Selectivity ratio of PC50 for human NMUR1 to PC50 for human NMUR2; in short: as §4
[9] = molecular target: T2, Neuromedin-U receptor 1 (Homo sapiens); assay: Agonist activity at human NMUR1 expressed in HEK293 cells at 1 to 100 nM by calcium mobilization assay relative to NMU; type: functional, cell-based; in short: as §3
[10] = molecular target: T2, Neuromedin-U receptor 1 (Homo sapiens); assay: Agonist activity at human NMUR1 expressed in CHO cells at 10^-12 to 10^-6 M by calcium mobilization assay relative to NMU; type: functional, cell-based; in short: as §1
[11] = molecular target: T2, Neuromedin-U receptor 1 (Homo sapiens); assay: Agonist activity at human NMUR1 expressed in HEK293 cells at 1 nM by calcium mobilization assay relative to NMU; type: functional, cell-based; in short: as §3
[12] = molecular target: T2, Neuromedin-U receptor 1 (Homo sapiens); assay: Agonist activity at human NMUR1 expressed in HEK293 cells at 10 nM by calcium mobilization assay relative to NMU; type: functional, cell-based; in short: as §3
Neuromedin-U receptor 2 [13] = molecular target: T1, Neuromedin-U receptor 2; assay: Agonist activity at human NMUR2 expressed in HEK293 cells at 10 nM by calcium mobilization assay relative to NMU; type: functional, cell-based; in short: as §3
Neuromedin-U receptor 2 [14] = molecular target: T1, Neuromedin-U receptor 2; assay: Agonist activity at human NMUR2 expressed in CHO cells by calcium mobilization assay; type: functional, cell-based; in short: as §2
Neuromedin-U receptor 2 [15] = molecular target: T1, Neuromedin-U receptor 2; assay: Agonist activity at human NMUR2 expressed in HEK293 cells at 1 nM by calcium mobilization assay relative to NMU; type: functional, cell-based; in short: as §3
Neuromedin-U receptor 1 [16] = molecular target: T3, Neuromedin-U receptor 1; assay: Agonist activity at human NMUR1 expressed in CHO cells by calcium mobilization assay; type: functional, cell-based

Row | Compound | Activity (Neuromedin-U receptor 2 [1]) [nM] | EC50 (Neuromedin-U receptor 2 [2]) [nM] | Activity (Neuromedin-U receptor 2 [3]) | Activity [4] [nM] | Intrinsic activity (Neuromedin-U receptor 2 [5]) [%] | Selectivity ratio (Homo sapiens [6]) | EC50 (Neuromedin-U receptor 1 [7]) [nM] | Selectivity ratio (Homo sapiens [8]) | Activity [9] | Intrinsic activity [10] [%] | Activity [11] [%] | Activity [12] [%] | Activity (Neuromedin-U receptor 2 [13]) [%] | EC50 (Neuromedin-U receptor 2 [14]) [nM] | Activity (Neuromedin-U receptor 2 [15]) [%] | EC50 (Neuromedin-U receptor 1 [16]) [nM]
1 | CC(C)C[C@H](NC(=O)CCc1ccccc1)C(=O)N[C@@H](Cc1ccccc1)C(=O)N[C@@H](CCCNC(=N)N)C(=O)N1CCC[C@H]1C(=O)N[C@@H](CCCNC(=N)N)C(=O)N[C@@H](CC(N)=O)C(N)=O (Hydrocinnamoyl-LFRPRN-NH2) | 18 | 8.4 | Active | 20 | 82 | 0.9 | 9 | 1.1 | Active | 71 |  |  |  |  |  | 
2 | N=C(N)NCCC[C@H](NC(=O)[C@@H]1CCCN1C(=O)[C@H](CCCNC(=N)N)NC(=O)[C@H](Cc1ccccc1)NC(=O)[C@H](Cc1ccc2ccccc2c1)NC(=O)CCc1cccnc1)C(=O)N[C@@H](CC(N)=O)C(N)=O ({Propanoyl(3-(3-pyridyl))}-[2Nal]FRPRN-NH2) | 249 |  |  | 5.1 |  | 49 | 2.2 | 0.02 | Active | 79 | 63 | 84 |  |  |  | 
3 | CC(C)C[C@H](NC(=O)CCC1CCCCC1)C(=O)N[C@@H](CC(C)C)C(=O)N[C@@H](CN)C(=O)N1CCC[C@H]1C(=O)N[C@@H](CCCNC(=N)N)C(=O)N[C@@H](CC(N)=O)C(N)=O ({Propanoyl(3-cHex)}-LL[Dap]PRN-NH2) | 6.6 |  |  | > 1000 | 98 | < 0.0066 |  | > 152 |  |  |  |  | 88 | 6.4 | 70 | 
4 | H-FRVDEEFQSPFASQSRGYFLFRPRN-NH2 | 2.5 |  |  | 0.43 |  | 5.8 |  | 0.17 |  |  |  |  |  | 2.5 |  | 0.43
